The text below walks through data of ChEMBL document CHEMBL2169862, “Synthesis and biological evaluation of 1α,25-dihydroxyvitamin D₃ analogues with a long side chain at C12 and short C17 side chains” (J Med Chem, 2012).

For series [1], the system named is SW480-ADH. Description: Induction of human SW480-ADH cell differentiation assessed as formation of compact epithelioid islands of highly adherent cells at 10 '-8 M after 48 hrs by phase-contrast microscopy. In kind it is functional, cell-based. Put shortly:
(§1)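 SW480-ADH colon cancer cells were treated for 48 h with compound or vehicle in medium with charcoal-treated FCS. Differentiation was scored as compact epithelioid islands of highly adherent cells. A representative experiment is shown.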

The subject of series [2] is Mus musculus. The series can be described thus: Increase in serum Calcium levels in CD-1 mouse at 0.3 ug/kg, ip administered every other day for 3 weeks measured on day 21. It is filed as functional. The essentials:
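Female CD-1 mice, 6–8 weeks, six per group. Dosed ip in sesame oil every other day for three weeks; vehicle controls. Serum calcium measured with a colorimetric calcium kit a day after the last dose (day 21). Shown as percentage of calcium increase over untreated mice, with the 1α,25-(OH)₂D₃ group set to 100%. SD reported.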

The target in series [3] is T1, Vitamin D3 receptor (Homo sapiens, UniProt P11473).
T1 sequence (P11473 whole entry): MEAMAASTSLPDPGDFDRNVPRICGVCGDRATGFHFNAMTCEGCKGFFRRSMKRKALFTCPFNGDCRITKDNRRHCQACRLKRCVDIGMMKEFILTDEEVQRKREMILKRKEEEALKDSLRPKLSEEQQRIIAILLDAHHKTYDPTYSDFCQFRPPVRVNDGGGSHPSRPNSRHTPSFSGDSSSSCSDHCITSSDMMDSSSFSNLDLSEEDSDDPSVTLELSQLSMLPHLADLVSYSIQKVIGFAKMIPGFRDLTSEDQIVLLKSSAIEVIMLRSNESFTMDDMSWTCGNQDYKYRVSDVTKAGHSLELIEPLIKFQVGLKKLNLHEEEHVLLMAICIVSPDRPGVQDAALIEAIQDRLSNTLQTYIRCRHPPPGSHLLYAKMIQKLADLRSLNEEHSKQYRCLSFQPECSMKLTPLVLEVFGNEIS
The series can be described thus: Agonist activity at VDR in human MCF7 cells assessed as transcription of CYP24A1 gene after 24 hrs by luciferase reporter gene assay. In kind it is functional, cell-based. On the technique in general: In a reporter assay the amount or activity of a reporter protein is the signal.

In series [4] the test system is SW480-ADH. Description: Induction of human SW480-ADH cell differentiation assessed as formation of compact epithelioid islands of highly adherent cells at 10 '-7 M after 48 hrs by phase-contrast microscopy. In kind it is functional, cell-based. The essentials:
as §1

In series [5] the test system is MCF7. Description: Antiproliferative activity against human MCF7 cells at 10 '-7 M after 48 hrs by MTT assay relative to untreated-control. It is filed as functional, cell-based. The essentials: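 MCF-7 cells seeded at 5 × 10⁴ per well, treated 24 h later for 48 h in medium with charcoal-treated FCS; vehicle controls. MTT (0.5 μg/μL) added for 1 h, medium removed, formazan dissolved in DMSO, absorbance read at 570 nm. Three individual experiments averaged; SD shown.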
Background: Tetrazolium assays rely on reduction of a dye to a coloured formazan, in cell work by metabolically active cells.

Series [6] has as its target T1, Vitamin D3 receptor. Description: Binding affinity to VDR assessed as inhibition of fluorescent ligand by fluorescence polarization competition assay. (In fluorescence polarisation assays a small probe gives low polarisation when free and higher when bound to something large.)
The subject of series [7] is Mus musculus. The series can be described thus: Toxicity in CD-1 mouse assessed as body weight loss at 0.3 ug/kg, ip administered every other day for 3 weeks measured on day 21. It is filed as organism-based. To be noted: in vivo, 0.0003 mg/kg, 504 h. Put shortly:
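Female CD-1 mice, 6–8 weeks, six per group. Dosed ip in sesame oil every other day for three weeks; vehicle controls. Body weight recorded every other day.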

Series [8] concerns SW480-ADH. The series can be described thus: Effect on cellular PIP4K2B mRNA level in human SW480-ADH cells at 10 '-9 to 10 '-7 M after 48 hrs by RT-PCR analysis. It is filed as functional, cell-based. Put shortly:
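SW480-ADH cells treated 48 h in medium with charcoal-treated FCS; vehicle controls. Quantitative RT-PCR: 95 °C 10 min, then 40 cycles of 95 °C 15 s and 60 °C 30 s. Expression normalized to RPLP0 by comparative C_T method. Measurements in triplicate.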

Calls of active or inactive are those of the source. No cut-off for these calls is given here.

For orientation: EC50 means the concentration that produces a half-maximal response. What is called IC50 is the concentration at which inhibition is half-maximal. As for `C=C1/C(=C\C=C2/CC[C@@H](CCCCCCC(C)(C)O)[C@]3(C)[C@@H]([C@H](C)CCCO)CC[C@@H]23)C[C@@H](O)C[C@@H]1O`, the outcome in series [1] and in series [8] was inactive. The figures for the Activity in series [2] and in series [7] were 1% and “Non-toxic”, respectively. In addition, the EC50 in series [3] came to 5.74 nM. In addition, the result in series [4] and in series [5] was Active. For the same molecule, the IC50 in series [6] was 15.7 nM.
Consider `C=C1/C(=C\C=C2/CC[C@@H](CCCCCCC(C)(C)O)[C@]3(C)[C@@H]([C@H](C)CCO)CC[C@@H]23)C[C@@H](O)C[C@@H]1O`, for which the result in series [1] and in series [8] was inactive. For the same molecule, the figures for the Activity in series [2] and in series [7] were 18% and “Non-toxic”, respectively. Moreover, in series [3], the EC50 turned out to be 9.04 nM. The outcome in series [4] and in series [5] was Active. For the same molecule, the half-inhibitory concentration (IC50) in series [6] is 27.3 nM.
In the case of `C=C1/C(=C\C=C2/CCC[C@]3(C)[C@@H]([C@H](C)CCCC(C)(C)O)CC[C@@H]23)C[C@@H](O)C[C@@H]1O` [CALCITRIOL], the outcome in series [1], in series [4] and in series [5] was Active. Further, the results for the Activity in series [2] and in series [7] were 100% and “Non-toxic”, respectively. Besides, the outcome in series [8] was inactive.
As for `C=C1/C(=C\C=C2/CC[C@@H](CCCCCCC(C)(C)O)[C@]3(C)[C@@H]([C@H](C)CO)CC[C@@H]23)C[C@@H](O)C[C@@H]1O`, the result in series [1] and in series [8] was inactive. Further, the Activity is 0% in series [2] and “Non-toxic” in series [7]. Further, in series [3], the EC50 was determined as 8.19 nM. Further, the result in series [4] and in series [5] was Active. Moreover, in series [6], the IC50 turned out to be 20.9 nM.
